Assay results taken from ChEMBL document CHEMBL1127543, “Dual angiotensin converting enzyme/thromboxane synthase inhibitors” (J Med Chem, 1994).
Calls of active or inactive are those of the source. The calls are words filed in the database; no cut-off is given here.

What was measured:
[1] = biological target: T1, Angiotensin-converting enzyme (Oryctolagus cuniculus, UniProt P12822); assay: Tested for 50% inhibition of Angiotensin converting enzyme(ACE) obtained from rabbit lung (in vitro)
T1 sequence (P12822 whole entry): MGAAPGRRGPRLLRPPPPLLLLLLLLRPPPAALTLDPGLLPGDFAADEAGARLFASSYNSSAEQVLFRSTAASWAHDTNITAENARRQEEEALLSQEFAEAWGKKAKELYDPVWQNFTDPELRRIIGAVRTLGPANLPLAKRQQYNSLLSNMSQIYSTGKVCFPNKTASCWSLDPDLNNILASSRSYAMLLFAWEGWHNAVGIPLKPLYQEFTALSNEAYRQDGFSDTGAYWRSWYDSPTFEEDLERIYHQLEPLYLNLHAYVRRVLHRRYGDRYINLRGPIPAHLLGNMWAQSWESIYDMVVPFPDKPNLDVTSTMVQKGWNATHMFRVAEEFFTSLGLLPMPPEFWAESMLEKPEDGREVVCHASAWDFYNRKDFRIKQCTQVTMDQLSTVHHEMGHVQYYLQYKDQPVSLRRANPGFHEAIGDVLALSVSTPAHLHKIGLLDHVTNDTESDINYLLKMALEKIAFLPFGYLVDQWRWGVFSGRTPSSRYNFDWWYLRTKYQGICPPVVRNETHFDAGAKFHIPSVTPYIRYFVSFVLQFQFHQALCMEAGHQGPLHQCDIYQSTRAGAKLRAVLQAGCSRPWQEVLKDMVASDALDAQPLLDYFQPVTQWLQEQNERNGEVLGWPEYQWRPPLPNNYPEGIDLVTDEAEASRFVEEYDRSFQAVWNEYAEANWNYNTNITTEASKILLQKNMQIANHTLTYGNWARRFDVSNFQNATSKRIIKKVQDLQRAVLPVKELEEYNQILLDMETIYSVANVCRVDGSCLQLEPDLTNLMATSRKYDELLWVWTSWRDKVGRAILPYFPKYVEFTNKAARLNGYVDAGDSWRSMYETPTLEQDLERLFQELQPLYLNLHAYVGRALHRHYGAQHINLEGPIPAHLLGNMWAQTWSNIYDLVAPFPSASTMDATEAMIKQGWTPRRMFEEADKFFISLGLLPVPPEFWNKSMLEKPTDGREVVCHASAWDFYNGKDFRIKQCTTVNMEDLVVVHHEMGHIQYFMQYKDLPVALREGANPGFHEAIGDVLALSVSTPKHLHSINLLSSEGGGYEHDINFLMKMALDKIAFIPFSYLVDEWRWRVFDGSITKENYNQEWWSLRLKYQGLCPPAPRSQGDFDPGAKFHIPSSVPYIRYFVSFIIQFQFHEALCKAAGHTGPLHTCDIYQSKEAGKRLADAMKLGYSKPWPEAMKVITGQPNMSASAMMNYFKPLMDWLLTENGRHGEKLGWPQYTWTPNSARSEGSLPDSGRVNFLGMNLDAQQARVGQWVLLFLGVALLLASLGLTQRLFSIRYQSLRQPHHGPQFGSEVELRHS
In short: (§1)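 ACE was partially purified from rabbit lung and incubated with the synthetic substrate Hip-His-Leu. The hippuric acid product was measured spectrophotometrically. IC50 was read graphically from a range of inhibitor concentrations within the assay's linear range. Each determination was done in duplicate and repeated once.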

[2] = biological target: T2, Thromboxane-A synthase (Homo sapiens, UniProt P24557); assay: Tested for 50% inhibition of thromboxane synthase (TxS) in human platelets (in vitro); Not active
T2 sequence (P24557 whole entry): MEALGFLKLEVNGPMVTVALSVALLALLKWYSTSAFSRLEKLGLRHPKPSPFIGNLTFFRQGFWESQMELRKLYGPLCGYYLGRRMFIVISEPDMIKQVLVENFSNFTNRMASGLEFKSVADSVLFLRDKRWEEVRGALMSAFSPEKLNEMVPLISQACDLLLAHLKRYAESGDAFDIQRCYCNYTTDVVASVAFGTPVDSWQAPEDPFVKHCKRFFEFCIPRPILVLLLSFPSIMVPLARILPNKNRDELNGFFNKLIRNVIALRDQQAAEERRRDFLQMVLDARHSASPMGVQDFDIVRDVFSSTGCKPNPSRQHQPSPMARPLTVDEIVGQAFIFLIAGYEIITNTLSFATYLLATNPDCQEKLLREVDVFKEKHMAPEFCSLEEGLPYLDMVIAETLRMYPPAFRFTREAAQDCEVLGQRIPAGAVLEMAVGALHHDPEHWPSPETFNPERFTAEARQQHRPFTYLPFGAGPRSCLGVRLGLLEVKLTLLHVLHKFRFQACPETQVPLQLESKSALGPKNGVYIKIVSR
In short: (§2)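 IC50 was obtained graphically from a range of compound concentrations within the linear range of the assay. Determinations were made in duplicate and repeated once.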

[3] = biological target: T2, Thromboxane-A synthase; assay: Tested for 50% inhibition of thromboxane synthase (TxS) in human platelets (in vitro); in short: as §2
[4] = biological target: T1, Angiotensin-converting enzyme; assay: Tested for 50% inhibition of Angiotensin converting enzyme(ACE) obtained from rabbit lung (in vitro); Not active; in short: as §1
[5] = tested on: Rattus norvegicus; assay: Antihypertensive activity was measured in spontaneously hypertensive rat (SHR) by measuring the maximum blood pressure when administered orally at dose of 10 mg/kg after 6 h; format: functional; settings: route oral
In short: (§3)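 Conscious, fully ambulatory SHR (250–280 g) were fitted with an arterial catheter led through an infusion swivel inside a protective spring. After 24 h recovery from surgery, rats were housed singly. Mean arterial pressure was recorded continuously after dosing over a 6-h period, with later readings up to 24 h. Rats had chow and tap water freely under a 12-h light cycle.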

[6] = tested on: Rattus norvegicus; assay: Antihypertensive activity was measured in spontaneously hypertensive rat (SHR) by measuring the blood pressure after 24 hours when administered orally at dose of 10 mg/kg; format: functional; settings: route oral; in short: as §3
[7] = tested on: Rattus norvegicus; assay: Tested for percent inhibition of maximum angiotensin I (AI) pressor response in rats on oral administration of 300 mg/kg after 5 hr; format: functional
In short: (§4)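 Conscious catheterized SHR were prepared as for blood pressure recording. At set times after dosing, angiotensin I was injected intraarterially in 0.5 mL. The rise in arterial pressure was recorded and expressed as percent inhibition of the angiotensin I pressor response.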

[8] = tested on: Rattus norvegicus; assay: Tested for percent inhibition of maximum angiotensin I (AI) pressor response in rats on oral administration of 300 mg/kg after 6 hr; format: functional; in short: as §4
[9] = tested on: Rattus norvegicus; assay: Antihypertensive activity was measured in spontaneously hypertensive rat (SHR) by measuring the blood pressure after 24 hours when administered orally at dose of 30 mg/kg; format: functional; settings: route oral
In short: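 Conscious, unrestrained, fully ambulatory SHR (250–280 g) fed normal pellet chow with free access to tap water, on a 12-h light cycle. Oral dosing used a vehicle at 1 mL/kg po. The read-out was the change in mean arterial pressure from control.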

[10] = tested on: Rattus norvegicus; assay: Antihypertensive activity was measured in spontaneously hypertensive rat (SHR) by measuring the maximum blood pressure when administered orally at dose of 30 mg/kg after 6 h; format: functional; settings: route oral; in short: as §3
[11] = tested on: Rattus norvegicus; assay: Tested for percent inhibition of maximum angiotensin I (AI) pressor response in rats on oral administration of 300 mg/kg after 4 hr; format: functional; in short: as §4
[12] = tested on: Rattus norvegicus; assay: Antihypertensive activity was measured in spontaneously hypertensive rat (SHR) by measuring the maximum blood pressure when administered orally at dose of 30 mg/kg after 4 h; format: functional; settings: route oral; in short: as §3
[13] = species: Rattus norvegicus; settings: 30 mg/kg
[14] = tested on: Rattus norvegicus; assay: Antihypertensive activity was measured in spontaneously hypertensive rat (SHR) by measuring the maximum blood pressure when administered orally at dose of 10 mg/kg after 5 h; format: functional; settings: route oral; in short: as §3
[15] = tested on: Rattus norvegicus; assay: Antihypertensive activity was measured in spontaneously hypertensive rat (SHR) by measuring the blood pressure after 24 hours on interarterial administration at dose of 1 mg/kg; Not significant; format: functional, organism-based; design: dose 1 mg/kg; settings: Artery; in short: as §3
[16] = tested on: Rattus norvegicus; assay: Tested for percent inhibition of maximum angiotensin I (AI) pressor response in rats on oral administration of 300 mg/kg after 0.5 hr; format: functional; in short: as §4
[17] = tested on: Rattus norvegicus; assay: Antihypertensive activity was measured in spontaneously hypertensive rat (SHR) by measuring the blood pressure on interarterial administration at dose of 1 mg/kg after 5 h; format: functional, Artery; in short: as §3

Row | SMILES | IC50 [1] [nM] | IC50 [2] | IC50 [3] [nM] | also measured
1 | O=C(O)CN1C(=O)[C@@H](N[C@@H](CCc2ccccc2)C(=O)O)C[C@@H](O)c2ccccc21 | 8 | Not Active | – | –
2 | CCOP(=O)(O)CCCCn1c(-c2cccnc2)c(C)c2ccccc21.Cl | – | – | 9 | IC50 [4]: Not Active
3 | O=C([O-])CN1C(=O)C(OP(=O)([O-])CCCCc2ccccc2)CCc2ccccc21.[Na+].[Na+] (configuration not stated) | 20 | Not Active | – | –
4 | Cn1c(-c2cccnc2)c(CCCCCC(=O)NCCNCCCC[C@H](N[C@H]2CCc3ccccc3N(CC(=O)[O-])C2=O)C(=O)[O-])c2cc(Cl)ccc21.[K+].[K+] | 4 | – | 10 | Max delta BP [5]: -38 mmHg; Delta blood pressure [6]: -23 mmHg; inhibition in vivo at 300 mg/kg [7]: 39%
5 | CNCCN(CCCC[C@H](N[C@H]1CCc2ccccc2N(CC(=O)[O-])C1=O)C(=O)[O-])C(=O)CCCCCc1c(-c2cccnc2)n(C)c2ccc(Cl)cc12.[Na+].[Na+] | 10 | – | 18 | inhibition in vivo at 300 mg/kg [8]: 71%; Delta blood pressure [9]: -20 mmHg; Max delta BP [10]: -39 mmHg
6 | O=C(O)C(CCCCc1cccc2cncn12)CCC(=O)N1c2ccccc2C[C@H]1C(=O)O (some centres not stated) | 20 | – | – | –
7 | CCOC(=O)[C@H](CCc1ccccc1)N[C@H]1CCc2ccccc2N(CC(=O)O)C1=O [BENAZEPRIL] | 2 | Not Active | – | –
8 | CC(=O)O[C@@H]1C[C@H](N[C@@H](CCc2ccccc2)C(=O)O)C(=O)N(CC(=O)O)c2ccccc21 | 6 | – | – | –
9 | O=C(O)CN1C(=O)[C@@H](N[C@@H](CCCCNCCO)C(=O)O)CCc2ccccc21 | 7 | Not Active | – | inhibition in vivo at 300 mg/kg [11]: 84%; Max delta BP [12]: -28 mmHg; Delta blood pressure [13]: inactive
10 | Cn1c(-c2cccnc2)c(CCCCCC(=O)N(CCO)CCCC[C@H](N[C@H]2CCc3ccccc3N(CC(=O)O)C2=O)C(=O)O)c2cc(Cl)ccc21 | 10 | – | – | Max delta BP [14]: -42 mmHg; Delta blood pressure [15]: inactive; inhibition in vivo at 300 mg/kg [16]: 76%; Delta blood pressure [6]: -30 mmHg; inhibition in vivo at 300 mg/kg [7]: 30%; Max delta BP [17]: -23 mmHg
